Experimental data taken from ChEMBL document CHEMBL1681721, “Synthesis, in vitro antimalarial and cytotoxicity of artemisinin-aminoquinoline hybrids” (Bioorg Med Chem Lett, 2011).

How the values were obtained:
[1] = Selectivity index, ratio of IC50 for CHO cells to IC50 for chloroquine-sensitive Plasmodium falciparum D10; format: toxicity, cell-based; settings: hamster; for Selectivity Index: cho; for selectivity ratio: CHO cells, read-out: Selectivity Index
How it was run: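 Calculated as IC50 (CHO, MTT assay) / IC50 (P. falciparum D10), using IC50s measured in this work.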

CHO = assay: Cytotoxicity against CHO cells by MTT assay; format: cell-based, Cricetulus griseus
How it was run: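 MTT viability assay on Chinese hamster ovary (CHO) cells, with emetine as the reference drug. IC50 is the average of n data sets.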

Plasmodium falciparum [2] = assay: Antiplasmodial activity against chloroquine-sensitive Plasmodium falciparum D10 by lactate dehydrogenase assay; format: functional, organism-based
How it was run: (§1)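 IC50s measured in vitro against P. falciparum D10 (chloroquine-sensitive) and Dd2 (chloroquine-resistant). Compounds insoluble in the test medium were added as suspensions in DMSO. Chloroquine served as the reference antimalarial. Values are averages over n data sets.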

Plasmodium falciparum [3] = assay: Antiplasmodial activity against chloroquine-resistant Plasmodium falciparum Dd2 by lactate dehydrogenase assay; format: functional, organism-based; how it was run: as §1
Plasmodium falciparum [4] = assay: Resistance index, ratio of IC50 for chloroquine-resistant Plasmodium falciparum Dd2 to IC50 for chloroquine-sensitive Plasmodium falciparum D10; format: functional
How it was run: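 Calculated as IC50 (Dd2) / IC50 (D10), using IC50s from the parallel in vitro assays on both P. falciparum strains.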

Plasmodium falciparum [5] = assay: Ratio of chloroquine IC50 to compound IC50 for chloroquine-resistant Plasmodium falciparum Dd2; format: functional

Row | Compound | Selectivity Index [1] | IC50 (CHO; cho) [nM] | IC50 (Plasmodium falciparum [2]) [nM] | IC50 (Plasmodium falciparum [3]) [nM] | Ratio IC50 (Plasmodium falciparum [4]) | selectivity ratio [1] | IC50 (CHO; Cricetulus griseus, CHO) [nM] | IC50 (Plasmodium falciparum [2]; Plasmodium falciparum, D10) [nM] | IC50 (Plasmodium falciparum [3]; Plasmodium falciparum, Dd2) [nM] | Ratio IC50 (Plasmodium falciparum [5])
1 | C[C@H]1[C@@H](OCCNCCNc2ccnc3cc(Cl)ccc23)O[C@@H]2O[C@@]3(C)CC[C@H]4[C@H](C)CC[C@@H]1[C@@]24OO3.O=C(O)C(=O)O | 77 | 1640 | 21.5 | 25.7 | 1 | – | – | – | – | –
2 | C[C@H]1[C@@H](OCCNCCCNc2ccnc3cc(Cl)ccc23)O[C@@H]2O[C@@]3(C)CC[C@H]4[C@H](C)CC[C@@H]1[C@@]24OO3.O=C(O)C(=O)O | 12 | 170 | 14.3 | 19.8 | 1 | – | – | – | – | –
3 | C[C@H]1[C@@H](OCCNCCCNc2ccnc3cc(Cl)ccc23)O[C@@H]2O[C@@]3(C)CC[C@H]4[C@H](C)CC[C@@H]1[C@@]24OO3 | 317 | 37300 | 118 | 183 | 2 | – | – | – | – | –
4 | C[C@H]1[C@@H](OCCN2CCN(CCNc3ccnc4cc(Cl)ccc34)CC2)O[C@@H]2O[C@@]3(C)CC[C@H]4[C@H](C)CC[C@@H]1[C@@]24OO3.O=C(O)C(=O)O | – | – | 29 | 29.2 | 1 | 80 | 2320 | – | – | –
5 | C[C@H]1[C@@H](OCCNc2ccc(Nc3ccnc4cc(Cl)ccc34)cc2)O[C@@H]2O[C@@]3(C)CC[C@H]4[C@H](C)CC[C@@H]1[C@@]24OO3.O=C(O)C(=O)O | – | – | – | 30.2 | 2 | 2040 | 35200 | 17.2 | – | –
6 | CC[C@H]1CN2CCc3cc(OC)c(OC)cc3[C@@H]2C[C@@H]1C[C@H]1NCCc2cc(OC)c(OC)cc21 [EMETINE] | – | – | – | – | – | – | 190 | – | – | –
7 | C[C@H]1[C@@H](OCCN2CCN(CCNc3ccnc4cc(Cl)ccc34)CC2)O[C@@H]2O[C@@]3(C)CC[C@H]4[C@H](C)CC[C@@H]1[C@@]24OO3 | – | – | 201 | 276 | 1 | – | – | – | – | –
8 | C[C@H]1[C@@H](OCCN2CCN(c3ccnc4cc(Cl)ccc34)CC2)O[C@@H]2O[C@@]3(C)CC[C@H]4[C@H](C)CC[C@@H]1[C@@]24OO3 | – | – | – | – | 2 | 193 | 5920 | 30.7 | 68.5 | –
9 | C[C@H]1[C@@H](OCCNc2ccc(Nc3ccnc4cc(Cl)ccc34)cc2)O[C@@H]2O[C@@]3(C)CC[C@H]4[C@H](C)CC[C@@H]1[C@@]24OO3 | – | – | 30.4 | 69.2 | 2 | – | – | – | – | –
10 | CC(CNc1ccnc2cc(Cl)ccc12)NCCO[C@H]1O[C@@H]2O[C@@]3(C)CC[C@H]4[C@H](C)CC[C@@H]([C@H]1C)[C@@]24OO3.O=C(O)C(=O)O (stereo not given in full) | 184 | – | – | – | 1 | – | 2750 | 14.9 | 20.8 | 7
11 | CC(CNc1ccnc2cc(Cl)ccc12)NCCO[C@H]1O[C@@H]2O[C@@]3(C)CC[C@H]4[C@H](C)CC[C@@H]([C@H]1C)[C@@]24OO3 (stereo not given in full) | – | 3390 | 12.2 | 17.1 | 1 | 279 | – | – | – | 9
12 | C[C@H]1[C@@H](O)O[C@@H]2O[C@@]3(C)CC[C@H]4[C@H](C)CC[C@@H]1[C@@]24OO3 [ARTENIMOL] | – | – | – | – | 0.4 | – | – | – | – | –
13 | C[C@H]1[C@@H](OCCNCCNc2ccnc3cc(Cl)ccc23)O[C@@H]2O[C@@]3(C)CC[C@H]4[C@H](C)CC[C@@H]1[C@@]24OO3 | 391 | 33000 | 84.6 | 153 | 2 | – | – | – | – | –
